For 28 compounds, IC50 and inhibition results are on record in ChEMBL document CHEMBL4382246, “Synthesis, biological evaluation, and molecular docking investigation of 3-amidoindoles as potent tubulin polymerization inhibitors” (Eur J Med Chem, 2019).

For experiment [1], the system named is MCF7. Put plainly: Cytotoxicity against human MCF7 cells after 72 hrs by MTT assay. The class given is functional, cell-based. The settings on record: MCF7, 72 h. In short, it runs like this: (§1)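 Lines kept in RPMI-1640 with 10% FBS. Cells were seeded at 2×10³ per well and allowed to attach for 24 h at 37 °C. Medium was then replaced with medium holding serial dilutions from 100 mM DMSO stocks, with 0.1% DMSO as negative control, for 72 h at 37 °C. […] IC50 was fitted from the concentration series as the mean ± SD of three independent experiments run in duplicate.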

Experiment [2] relates to MDA-MB-231. Put plainly: Cytotoxicity against human MDA-MB-231 cells after 72 hrs by MTT assay. The format is functional, cell-based. The settings on record: MDA-MB-231, 72 h. In short, it runs like this: as §1
For experiment [3], the system named is BT-549. Put plainly: Cytotoxicity against human BT549 cells after 72 hrs by MTT assay. The format is functional, cell-based. The settings on record: BT-549, 72 h. The method in brief: as §1
On the technique in general: Tetrazolium dyes change colour on reduction, which living cells bring about.

Experiment [4] relates to T47D. As to the kind of experiment: Cytotoxicity against human T47D cells after 72 hrs by MTT assay. The class given is functional, cell-based. In short, it runs like this: as §1
For experiment [5], the system named is MDA-MB-468. As to the kind of experiment: Cytotoxicity against human MDA-MB-468 cells after 72 hrs by MTT assay. The format is functional, cell-based. The note with it: MDA-MB-468, 72 h. In short, it runs like this:
as §1

For experiment [6], the system named is Hs-578T. As to the kind of experiment: Cytotoxicity against human Hs578T cells after 72 hrs by MTT assay. The class given is functional, cell-based. The method in brief: as §1
The target in experiment [7] is Tubulin (Sus scrofa) (UniProt P02554+P02550). As to the kind of experiment: Inhibition of pig brain tubulin polymerization at 10 uM by spectrophotometric analysis relative to control. The method in brief: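 Tubulin polymerization inhibition was measured with compounds at a final concentration of 10 µM.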
Sequence of Tubulin (Sus scrofa) (P02550 whole entry, looked up): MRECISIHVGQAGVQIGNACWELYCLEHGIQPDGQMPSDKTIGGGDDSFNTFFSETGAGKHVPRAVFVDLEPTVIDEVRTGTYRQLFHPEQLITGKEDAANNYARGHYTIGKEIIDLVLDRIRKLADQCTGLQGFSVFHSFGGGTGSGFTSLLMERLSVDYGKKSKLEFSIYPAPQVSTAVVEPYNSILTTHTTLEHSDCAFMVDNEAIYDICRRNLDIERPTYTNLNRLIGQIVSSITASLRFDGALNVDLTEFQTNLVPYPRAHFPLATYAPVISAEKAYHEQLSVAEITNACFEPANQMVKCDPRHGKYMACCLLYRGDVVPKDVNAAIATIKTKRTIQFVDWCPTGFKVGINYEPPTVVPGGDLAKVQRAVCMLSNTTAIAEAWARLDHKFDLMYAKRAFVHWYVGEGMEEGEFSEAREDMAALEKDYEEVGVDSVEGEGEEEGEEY
Sequence of Tubulin (Sus scrofa) (P02554 whole entry, looked up): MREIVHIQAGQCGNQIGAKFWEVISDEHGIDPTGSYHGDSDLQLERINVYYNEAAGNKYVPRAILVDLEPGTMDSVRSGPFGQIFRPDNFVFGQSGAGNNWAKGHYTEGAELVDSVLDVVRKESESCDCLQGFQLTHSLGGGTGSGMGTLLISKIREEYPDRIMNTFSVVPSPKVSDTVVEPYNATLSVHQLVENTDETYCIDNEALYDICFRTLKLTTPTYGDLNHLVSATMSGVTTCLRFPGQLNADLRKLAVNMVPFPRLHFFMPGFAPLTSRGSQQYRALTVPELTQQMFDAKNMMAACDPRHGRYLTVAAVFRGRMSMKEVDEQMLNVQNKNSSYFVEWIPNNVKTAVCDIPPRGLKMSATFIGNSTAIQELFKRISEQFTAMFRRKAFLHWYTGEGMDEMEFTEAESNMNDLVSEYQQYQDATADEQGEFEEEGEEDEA

On to `COc1cc(C(=O)Nc2c(C(=O)c3ccc(F)cc3)[nH]c3cc(C)ccc23)cc(OC)c1OC`, for which the IC50 (in general, the midpoint of a concentration-inhibition curve) stood at 8.89 µM in experiment [1]; 5.17 µM in experiment [2]; 8.66 µM in experiment [3]; 5.72 µM in experiment [4]; 6.16 µM in experiment [5]; 8.95 µM in experiment [6]. The inhibition – broadly, the change of the read-out against control, counted positive when it falls – in experiment [7] was 17%.
On to `COc1cc(C(=O)Nc2c(C(=O)c3ccc(-c4ccccc4)cc3)[nH]c3cc(C)ccc23)cc(OC)c1OC`, for which the IC50 was over 100 µM in experiment [1]; 18.2 µM in experiment [2]; over 100 µM in experiment [3]; over 100 µM in experiment [4]; over 100 µM in experiment [5]; over 100 µM in experiment [6].
As to `COc1cc(C(=O)Nc2c(C(=O)c3ccc(-c4ccccc4)cc3)[nH]c3ccccc23)cc(OC)c1OC`, the IC50 in experiment [1] is over 100 µM; in experiment [2] it was over 100 µM; in experiment [3], over 100 µM; in experiment [4] it was over 100 µM; in experiment [5] it was over 100 µM; in experiment [6], 22.2 µM.
With `COc1cccc(C(=O)c2[nH]c3cc(Cl)ccc3c2NC(=O)c2cc(OC)c(OC)c(OC)c2)c1`, the IC50 in experiment [1] is over 100 µM; in experiment [2], over 100 µM; in experiment [3] it was over 100 µM; in experiment [4], 52.4 µM; in experiment [5] it was over 100 µM; in experiment [6], over 100 µM.
For `COc1cc(C(=O)Nc2c(C(=O)c3ccc(C)cc3)[nH]c3cc(Cl)ccc23)cc(OC)c1OC`, the IC50 turned out to be 34.3 µM in experiment [1]; 33.6 µM in experiment [2]; 25.1 µM in experiment [3]; 16.6 µM in experiment [4]; 5.79 µM in experiment [5]; 14.2 µM in experiment [6]. In addition, the inhibition in experiment [7] is 36%.
For `COc1ccc(C(=O)c2[nH]c3cc(Cl)ccc3c2NC(=O)c2cc(OC)c(OC)c(OC)c2)cc1O`, the IC50 in experiment [1] is 32.6 µM; in experiment [2] it was 22.2 µM; in experiment [3] it was 7.48 µM; in experiment [4], 9.28 µM; in experiment [5], 23.2 µM; in experiment [6], 4.35 µM. In addition, in experiment [7], the inhibition amounted to 30%.
Regarding `COc1cc(C(=O)Nc2c(C(=O)c3ccc(F)c(F)c3)[nH]c3cc(Cl)ccc23)cc(OC)c1OC`, the IC50 in experiment [1] is 10.1 µM; in experiment [2], over 100 µM; in experiment [3], 51.2 µM; in experiment [4], over 100 µM; in experiment [5], over 100 µM; in experiment [6], 64.6 µM.
Take `COc1cc(C(=O)Nc2c(C(=O)c3ccc4ccccc4c3)[nH]c3cc(C)ccc23)cc(OC)c1OC`: the IC50 in experiment [1] is over 100 µM; in experiment [2] it was over 100 µM; in experiment [3], 39.8 µM; in experiment [4], over 100 µM; in experiment [5], over 100 µM; in experiment [6], 53.3 µM.
As to `COc1cc(C(=O)Nc2c(C(=O)c3cccs3)[nH]c3cc(C)ccc23)cc(OC)c1OC`, the IC50 in experiment [1], in experiment [2], in experiment [3], in experiment [4], in experiment [5] and in experiment [6] was over 100 µM throughout.
`COc1ccc2c(NC(=O)c3cc(OC)c(OC)c(OC)c3)c(C(=O)c3ccc(C)cc3)[nH]c2c1`: the IC50 in experiment [1], in experiment [2], in experiment [3], in experiment [4], in experiment [5] and in experiment [6] was over 100 µM each time.
`COc1cc(C(=O)Nc2c(C(=O)c3ccc(C)cc3)[nH]c3cc(C)ccc23)cc(OC)c1OC`: the IC50 in experiment [1] amounted to 69.5 µM; in experiment [2] it was 33.4 µM; in experiment [3], 69.8 µM; in experiment [4] it was 40.2 µM; in experiment [5], 75.1 µM; in experiment [6] it was 43.7 µM.
Take `COc1ccc(C(=O)c2[nH]c3cc(Cl)ccc3c2NC(=O)c2cc(OC)c(OC)c(OC)c2)cc1`: the IC50 in experiment [1] amounted to 17.6 µM; in experiment [2] it was 9.17 µM; in experiment [3], 11.1 µM; in experiment [4], 11.1 µM; in experiment [5], 8.61 µM; in experiment [6], 15.9 µM. Besides, the inhibition in experiment [7] was determined as 47%.
For the compound `COc1cc(C(=O)Nc2c(C(=O)c3cccs3)[nH]c3ccccc23)cc(OC)c1OC`, the half-maximal inhibitory concentration (IC50) is over 100 µM in experiment [1]; over 100 µM in experiment [2]; over 100 µM in experiment [3]; over 100 µM in experiment [4]; over 100 µM in experiment [5]; 29.6 µM in experiment [6].
Regarding `COc1cc(C(=O)Nc2c(C(=O)c3ccccc3)[nH]c3cc(C)ccc23)cc(OC)c1OC`, the concentration for half-maximal inhibition (IC50) in experiment [1] was 32.7 µM; in experiment [2], 16.6 µM; in experiment [3] it was 42.3 µM; in experiment [4], over 100 µM; in experiment [5], over 100 µM; in experiment [6], 49.1 µM.
For `COc1ccc2c(NC(=O)c3cc(OC)c(OC)c(OC)c3)c(C(=O)c3ccccc3)[nH]c2c1`, the IC50 in experiment [1], in experiment [2], in experiment [3], in experiment [4], in experiment [5] and in experiment [6] was over 100 µM each time.
As for `COc1ccc(C(=O)c2[nH]c3cc(OC)ccc3c2NC(=O)c2cc(OC)c(OC)c(OC)c2)cc1`, the IC50 in experiment [1] came to 79.3 µM; in experiment [2], 48.8 µM; in experiment [3] it was 18.2 µM; in experiment [4], 6.3 µM; in experiment [5] it was 26.4 µM; in experiment [6], 10.4 µM. This compound also gave an inhibition in experiment [7] of 25%.
As for `COc1cc(C(=O)Nc2c(C(=O)c3ccccc3)[nH]c3cc(Cl)ccc23)cc(OC)c1OC`, the IC50 in experiment [1] was 51.8 µM; in experiment [2], 32.7 µM; in experiment [3] it was 26.9 µM; in experiment [4], 45.5 µM; in experiment [5], 11 µM; in experiment [6], over 100 µM. Also, in experiment [7], the inhibition turned out to be 41%.
As for `COc1cc(C(=O)Nc2c(C(=O)c3ccc(F)cc3)[nH]c3cc(Cl)ccc23)cc(OC)c1OC`, the IC50 was 61.1 µM in experiment [1]; 46.6 µM in experiment [2]; 35.5 µM in experiment [3]; 76.2 µM in experiment [4]; over 100 µM in experiment [5]; over 100 µM in experiment [6].
For `COc1cc(C(=O)Nc2c(C(=O)c3ccc(Br)cc3)[nH]c3ccccc23)cc(OC)c1OC`, the IC50 in experiment [1] worked out at 7.14 µM; in experiment [2] it was 6.47 µM; in experiment [3], 10.3 µM; in experiment [4], 9.55 µM; in experiment [5], 7.87 µM; in experiment [6] it was 7.52 µM. The inhibition in experiment [7] was found to be 37%.
`COc1cc(C(=O)Nc2c(C(=O)c3cccc(Br)c3)[nH]c3cc(Cl)ccc23)cc(OC)c1OC`: the IC50 in experiment [1] was determined as 23 µM; in experiment [2], 26.8 µM; in experiment [3] it was 8.42 µM; in experiment [4], 14.1 µM; in experiment [5] it was 20.8 µM; in experiment [6], 4.1 µM. In experiment [7], the inhibition turned out to be 25%.
For the compound `COc1cc(C(=O)Nc2c(C(=O)c3cccs3)[nH]c3cc(Cl)ccc23)cc(OC)c1OC`, the IC50 is 47.5 µM in experiment [1]; over 100 µM in experiment [2]; 37.5 µM in experiment [3]; 31.4 µM in experiment [4]; 15.3 µM in experiment [5]; 49.2 µM in experiment [6].
Take `COc1cc(C(=O)Nc2c(C(=O)c3ccccc3)[nH]c3ccccc23)cc(OC)c1OC`: the 50% inhibitory concentration (IC50) in experiment [1] was over 100 µM; in experiment [2], 17.2 µM; in experiment [3], over 100 µM; in experiment [4] it was over 100 µM; in experiment [5] it was over 100 µM; in experiment [6], over 100 µM.
Regarding `COc1cc(C(=O)Nc2c(C(=O)c3ccco3)[nH]c3cc(Cl)ccc23)cc(OC)c1OC`, the IC50 in experiment [1], in experiment [2], in experiment [3], in experiment [4], in experiment [5] and in experiment [6] was over 100 µM each time.
Consider `COc1ccc(C(=O)c2[nH]c3ccccc3c2NC(=O)c2cc(OC)c(OC)c(OC)c2)cc1`, for which the IC50 in experiment [1] was 10.7 µM; in experiment [2], 35 µM; in experiment [3] it was 10.4 µM; in experiment [4] it was 5.56 µM; in experiment [5], 7.09 µM; in experiment [6], over 100 µM. The inhibition in experiment [7] was 20%.
Regarding `COc1cc(C(=O)Nc2c(C(=O)c3ccc(F)cc3)[nH]c3ccccc23)cc(OC)c1OC`, the concentration for half-maximal inhibition (IC50) is 77.9 µM in experiment [1]; 50.8 µM in experiment [2]; 42.6 µM in experiment [3]; 60.9 µM in experiment [4]; over 100 µM in experiment [5]; over 100 µM in experiment [6].
As for `COc1cc(C(=O)Nc2c(C(=O)c3ccc(Cl)cc3)[nH]c3cc(C)ccc23)cc(OC)c1OC`, the IC50 is 3.85 µM in experiment [1]; 3.22 µM in experiment [2]; 4.81 µM in experiment [3]; 6.25 µM in experiment [4]; 4.12 µM in experiment [5]; 3.59 µM in experiment [6]. Further, the inhibition in experiment [7] is 15%.
Regarding `COc1cc(C(=O)Nc2c(C(=O)c3ccc(C)cc3)[nH]c3ccccc23)cc(OC)c1OC`, the IC50 in experiment [1] was 50 µM; in experiment [2], 12.6 µM; in experiment [3], 17.1 µM; in experiment [4], 20.1 µM; in experiment [5], 14.5 µM; in experiment [6], 50.5 µM.
In the case of `COc1cccc(C(=O)c2[nH]c3ccccc3c2NC(=O)c2cc(OC)c(OC)c(OC)c2)c1`, the IC50 in experiment [1] was over 100 µM; in experiment [2], over 100 µM; in experiment [3], 65.5 µM; in experiment [4], 53.4 µM; in experiment [5], over 100 µM; in experiment [6], 9.06 µM.
